Measurements published in ChEMBL document CHEMBL1121933 (1982).

Key:
Canis familiaris [1] = organism: Canis familiaris; assay: Intrinsic activity was measured on the dog carotid artery.; assay type: functional, Canis lupus familiaris
Canis familiaris [2] = organism: Canis familiaris; assay: Apparent affinity was measured on the dog carotid artery.; assay type: functional, Canis lupus familiaris
Cavia porcellus [3] = organism: Cavia porcellus; assay: Relative affinity compared to substance P was measured in guinea pig ileum.; assay type: functional
Method in brief: (§1)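 Guinea pig ileum (animals 200-400 g, both sexes) from animals killed by stunning and exsanguination. Concentration-response curves built by consecutive additions of drug to the bath.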

Cavia porcellus [4] = organism: Cavia porcellus; assay: Intrinsic activity was measured on the guinea pig ileum.; assay type: functional; method in brief: as §1
Cavia porcellus [5] = organism: Cavia porcellus; assay: Apparent affinity was measured on the guinea pig ileum.; assay type: functional; method in brief: as §1
Oryctolagus cuniculus [6] = organism: Oryctolagus cuniculus; assay: Intrinsic activity was measured on the rabbit mesenteric vein.; assay type: functional
Method in brief: (§2)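 Rabbit mesenteric vein from rabbits killed by stunning and exsanguination. Concentration-response curves built by consecutive drug additions to the bath fluid.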

Oryctolagus cuniculus [7] = organism: Oryctolagus cuniculus; assay: Apparent affinity was measured on the rabbit mesenteric vein.; assay type: functional; method in brief: as §2
Oryctolagus cuniculus [8] = organism: Oryctolagus cuniculus; assay: Relative affinity compared to substance P was measured in rabbit mesenteric vein.; assay type: functional; method in brief: as §2
Rattus norvegicus = assay: Relative potency compared substance P - change in blood pressure in anesthetized rat.; assay type: functional
Method in brief: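 Rats 200-250 g, anesthetized with urethane (1.4 g/kg, sc). Peptides injected into the jugular vein. Blood pressure recorded directly via a cannula in the right carotid artery with a mercury manometer on a kymograph-driven smoked drum.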

Canis familiaris [9] = organism: Canis familiaris; assay: Relative affinity compared to substance P was measured in the dog carotid artery.; assay type: functional, Canis lupus familiaris

Row | Compound | Alphax10E (Canis familiaris [1]) | pD2 (Canis familiaris [2]) | RA (Cavia porcellus [3]) | Alphax10E (Cavia porcellus [4]) | pD2 (Cavia porcellus [5]) | Alphax10E (Oryctolagus cuniculus [6]) | pD2 (Oryctolagus cuniculus [7]) | RA (Oryctolagus cuniculus [8]) | RP (Rattus norvegicus) | RA (Canis familiaris [9])
1 | CSCC[C@H](NC(=O)[C@H](CC(C)C)NC(=O)CNC(=O)[C@H](Cc1ccccc1)NC(=O)[C@H](CC1CCCCC1)NC(=O)[C@H](CCC(N)=O)NC(=O)[C@H](CCC(N)=O)NC(=O)[C@@H]1CCCN1C(=O)[C@H](CCCCN)NC(=O)[C@@H]1CCCN1C(=O)[C@@H](N)CCCN=C(N)N)C(N)=O | 1 | 8.8 | 20 | 1 | 8.08 | 0.8 | 6.66 | 13.2 | 21 | 6.4
2 | CC[C@H](C)[C@H](NC(=O)[C@H](Cc1ccccc1)NC(=O)[C@H](CCC(N)=O)NC(=O)[C@H](CCC(N)=O)NC(=O)[C@@H]1CCCN1C(=O)[C@H](CCCCN)NC(=O)[C@@H]1CCCN1C(=O)[C@@H](N)CCCN=C(N)N)C(=O)NCC(=O)N[C@@H](CC(C)C)C(=O)N[C@@H](CCSC)C(N)=O | – | – | 100 | 1 | 8.78 | 1 | 7.55 | 100 | 100 | –
3 | CSCC[C@H](NC(=O)[C@H](CC(C)C)NC(=O)CNC(=O)[C@H](CC1CCCCC1)NC(=O)[C@H](Cc1ccccc1)NC(=O)[C@H](CCC(N)=O)NC(=O)[C@H](CCC(N)=O)NC(=O)[C@@H]1CCCN1C(=O)[C@H](CCCCN)NC(=O)[C@@H]1CCCN1C(=O)[C@@H](N)CCCN=C(N)N)C(N)=O | – | – | 100 | 1 | 8.78 | 1 | 7.55 | 100 | 100 | –
4 | CSCC[C@H](NC(=O)[C@H](CC(C)C)NC(=O)[C@@H](Cc1ccccc1)NC(=O)[C@@H](CC(C)C)NC(=O)[C@H](Cc1ccccc1)NC(=O)[C@H](CCC(N)=O)NC(=O)[C@H](CCC(N)=O)NC(=O)[C@@H]1CCCN1C(=O)[C@H](CCCCN)NC(=O)[C@@H]1CCCN1C(=O)[C@@H](N)CCCN=C(N)N)C(N)=O | 1 | 7.89 | 1.2 | – | 6.83 | – | – | <0.01 | 1.3 | 0.8
5 | CSCC[C@H](NC(=O)[C@H](CC(C)C)NC(=O)CNC(=O)[C@@H](Cc1c[nH]c2ccccc12)NC(=O)[C@H](Cc1ccccc1)NC(=O)[C@H](CCC(N)=O)NC(=O)[C@H](CCC(N)=O)NC(=O)[C@@H]1CCCN1C(=O)[C@H](CCCCN)NC(=O)[C@@H]1CCCN1C(=O)[C@@H](N)CCCN=C(N)N)C(N)=O | 1 | 7.12 | 0.8 | 1 | 6.68 | – | 4.92 | 0.3 | 0.8 | 0.2
6 | COc1ccc(C[C@H](NC(=O)[C@H](CCC(N)=O)NC(=O)[C@H](CCC(N)=O)NC(=O)[C@@H]2CCCN2C(=O)[C@H](CCCCN)NC(=O)[C@@H]2CCCN2C(=O)[C@@H](N)CCCN=C(N)N)C(=O)N[C@@H](Cc2ccccc2)C(=O)NCC(=O)N[C@@H](CC(C)C)C(=O)N[C@@H](CCSC)C(N)=O)cc1 | – | – | 31 | 1 | 8.27 | 0.8 | 6.87 | 20.5 | 31 | –
7 | CSCC[C@H](NC(=O)[C@H](CC(C)C)NC(=O)CNC(=O)[C@H](Cc1ccccc1)NC(=O)[C@H](CC(C)C)NC(=O)[C@H](CCC(N)=O)NC(=O)[C@H](CCC(N)=O)NC(=O)[C@@H]1CCCN1C(=O)[C@H](CCCCN)NC(=O)[C@@H]1CCCN1C(=O)[C@@H](N)CCCN=C(N)N)C(N)=O | 1 | 7.64 | 2.3 | 1 | 7.15 | – | 5.66 | 1.3 | 0.8 | 0.4
8 | COc1ccc(C[C@H](NC(=O)[C@H](Cc2ccccc2)NC(=O)[C@H](CCC(N)=O)NC(=O)[C@H](CCC(N)=O)NC(=O)[C@@H]2CCCN2C(=O)[C@H](CCCCN)NC(=O)[C@@H]2CCCN2C(=O)[C@@H](N)CCCN=C(N)N)C(=O)NCC(=O)N[C@@H](CC(C)C)C(=O)N[C@@H](CCSC)C(N)=O)cc1 | 1 | 9.98 | 100 | 1 | 8.78 | 1 | 7.55 | 100 | 100 | 95
9 | CSCC[C@H](NC(=O)[C@H](CC(C)C)NC(=O)[C@@H](CC(C)C)NC(=O)[C@H](Cc1ccccc1)NC(=O)[C@H](Cc1ccccc1)NC(=O)[C@H](CCC(N)=O)NC(=O)[C@H](CCC(N)=O)NC(=O)[C@@H]1CCCN1C(=O)[C@H](CCCCN)NC(=O)[C@@H]1CCCN1C(=O)[C@@H](N)CCCN=C(N)N)C(N)=O | 1 | 7.49 | 2.7 | 1 | 7.21 | – | 5.11 | 0.4 | 0.7 | 0.3
10 | CSCC[C@H](NC(=O)[C@H](CC(C)C)NC(=O)CNC(=O)[C@H](Cc1ccccc1)NC(=O)[C@H](Cc1c[nH]c2ccccc12)NC(=O)[C@H](CCC(N)=O)NC(=O)[C@H](CCC(N)=O)NC(=O)[C@@H]1CCCN1C(=O)[C@H](CCCCN)NC(=O)[C@@H]1CCCN1C(=O)[C@@H](N)CCCN=C(N)N)C(N)=O | 1 | 9.56 | 39.7 | 1 | 8.38 | – | 6.55 | 10 | 51 | 37.1
11 | CSCC[C@H](NC(=O)[C@H](Cc1ccccc1)NC(=O)CNC(=O)[C@@H](C)NC(=O)[C@H](Cc1ccccc1)NC(=O)[C@H](CCC(N)=O)NC(=O)[C@H](CCC(N)=O)NC(=O)[C@@H]1CCCN1C(=O)[C@H](CCCCN)NC(=O)[C@@H]1CCCN1C(=O)[C@@H](N)CCCN=C(N)N)C(N)=O | 1 | 8.15 | <0.01 | – | 4.73 | – | – | <0.1 | 0.09 | 1.4
12 | CSCC[C@H](NC(=O)[C@H](CC(C)C)NC(=O)CNC(=O)[C@H](Cc1ccccc1)NC(=O)[C@@H](Cc1c[nH]c2ccccc12)NC(=O)[C@H](CCC(N)=O)NC(=O)[C@H](CCC(N)=O)NC(=O)[C@@H]1CCCN1C(=O)[C@H](CCCCN)NC(=O)[C@@H]1CCCN1C(=O)[C@@H](N)CCCN=C(N)N)C(N)=O | 1 | 7.33 | 0.2 | 1 | 5.9 | – | – | <0.1 | 0.2 | 0.2
13 | CSCC[C@H](NC(=O)[C@H](CC(C)C)NC(=O)CNC(=O)[C@H](CC(C)C)NC(=O)[C@H](Cc1ccccc1)NC(=O)[C@H](CCC(N)=O)NC(=O)[C@H](CCC(N)=O)NC(=O)[C@@H]1CCCN1C(=O)[C@H](CCCCN)NC(=O)[C@@H]1CCCN1C(=O)[C@@H](N)CCCN=C(N)N)C(N)=O | 1 | 9.81 | 68 | 1 | 8.61 | 0.8 | 6.92 | 23.6 | 70 | 64
14 | H-RPKPQQFGGFM-NH2 | 1 | 7.33 | <0.1 | – | 5.31 | – | – | <0.1 | 0.07 | 0.2
15 | H-RPKPQQLLGLM-NH2 | 1 | 6.38 | <0.1 | – | 5.29 | – | – | <0.01 | 0.2 | <0.1
